Source: ChEMBL document CHEMBL1152399, “Synthesis and fungicidal activity of 3,5-dichloropyrazin-2(1H)-one derivatives” (2009)
Values after ≈ are worked out from the molar mass of the structure shown.

Columns and labels:
Assay type in all cases: functional
Candida albicans [1] = test: Antifungal activity against Candida albicans CAI4
Summary of the method: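 C. albicans CAI4 overnight YPD culture diluted in PBS (~2 × 10⁶ cells/mL) and exposed to a range of compound concentrations in 2% DMSO for 5 h at 37 °C, then CFU counted. Survival is the CFU ratio against the 2% DMSO control. MFC is the lowest concentration giving <0.1% survival.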

Candida albicans [2] = test: Induction of reactive oxygen species production in Candida albicans assessed as corrected fluorescence value at 100 ug/mL after 3 hrs by fluorescence assay
Summary of the method: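 C. albicans grown overnight in YPD at 37 °C and resuspended in PBS. Cells mixed with a 100 µg/mL compound solution in 10% DMSO (DMSO alone as control) and held 1 h at 37 °C. 2',7'-dichlorofluorescin diacetate then added; fluorescence read after 3 h (ex 485/em 525 nm). A compound-plus-probe blank without cells was subtracted to give the corrected value.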

Saccharomyces cerevisiae [3] = test: Ratio of MIC for wild type Saccharomyces cerevisiae BY4741 to MIC for REG1 gene knockout Saccharomyces cerevisiae mutant
Saccharomyces cerevisiae [4] = test: Ratio of MIC for wild type Saccharomyces cerevisiae BY4741 to MIC for SPT7 gene knockout Saccharomyces cerevisiae mutant
Saccharomyces cerevisiae [5] = test: Antifungal activity against GET2 gene knockout Saccharomyces cerevisiae mutant after 48 hrs by microtiter plate method
Summary of the method: (§1)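 Yeast deletion mutants grown in YPD in microtiter wells for 48 h at 30 °C. For the retest, 5 µL fivefold serial dilutions of stationary-phase cultures were spotted on YPD with or without compound, and growth was compared with BY4741 after 48 h at 30 °C.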

Saccharomyces cerevisiae [6] = test: Ratio of MIC for wild type Saccharomyces cerevisiae BY4741 to MIC for YKL118W gene knockout Saccharomyces cerevisiae mutant
Saccharomyces cerevisiae [7] = test: Ratio of MIC for wild type Saccharomyces cerevisiae BY4741 to MIC for CUP5 gene knockout Saccharomyces cerevisiae mutant
Saccharomyces cerevisiae [8] = test: Antifungal activity against wild type Saccharomyces cerevisiae BY4741 after 48 hrs by microtiter plate method; details: BY4741, 48 h; summary of the method: as §1
Saccharomyces cerevisiae [9] = test: Antifungal activity against YKL118W gene knockout Saccharomyces cerevisiae mutant after 48 hrs by microtiter plate method; summary of the method: as §1
Saccharomyces cerevisiae [10] = test: Antifungal activity against AMD1 gene knockout Saccharomyces cerevisiae mutant after 48 hrs by microtiter plate method; summary of the method: as §1
Candida albicans [11] = test: Antifungal activity against Candida albicans assessed as fungus survival rate at 5 ug/mL in absence of ascorbic acid
Summary of the method: (§2)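 Overnight C. albicans YPD culture diluted in PBS (~2 × 10⁶ cells/mL) and treated with compound in 2% DMSO, with or without 80 mM ascorbic acid, for 5 h at 37 °C. CFU counted, and percentage survival taken against the 2% DMSO control.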

Saccharomyces cerevisiae [12] = test: Antifungal activity against SPT7 gene knockout Saccharomyces cerevisiae mutant after 48 hrs by microtiter plate method; summary of the method: as §1
Saccharomyces cerevisiae [13] = test: Antifungal activity against REG1 gene knockout Saccharomyces cerevisiae mutant after 48 hrs by microtiter plate method; summary of the method: as §1
Saccharomyces cerevisiae [14] = test: Ratio of MIC for wild type Saccharomyces cerevisiae BY4741 to MIC for GET2 gene knockout Saccharomyces cerevisiae mutant
Saccharomyces cerevisiae [15] = test: Antifungal activity against ADA2 gene knockout Saccharomyces cerevisiae mutant after 48 hrs by microtiter plate method; summary of the method: as §1
Saccharomyces cerevisiae [16] = test: Ratio of MIC for wild type Saccharomyces cerevisiae BY4741 to MIC for ADA2 gene knockout Saccharomyces cerevisiae mutant
Saccharomyces cerevisiae [17] = test: Ratio of MIC for wild type Saccharomyces cerevisiae BY4741 to MIC for VPS15 gene knockout Saccharomyces cerevisiae mutant
Saccharomyces cerevisiae [18] = test: Ratio of MIC for wild type Saccharomyces cerevisiae BY4741 to MIC for AMD1 gene knockout Saccharomyces cerevisiae mutant
Saccharomyces cerevisiae [19] = test: Ratio of MIC for wild type Saccharomyces cerevisiae BY4741 to MIC for VMA7 gene knockout Saccharomyces cerevisiae mutant
Saccharomyces cerevisiae [20] = test: Ratio of MIC for 3,5-dichloro-6-(chloromethyl)-1-phenylpyrazin-2(1H)-one-resistant Saccharomyces cerevisiae mutant to MIC for wild type Saccharomyces cerevisiae BY4741
Saccharomyces cerevisiae [21] = test: Antifungal activity against VPS15 gene knockout Saccharomyces cerevisiae mutant after 48 hrs by microtiter plate method; summary of the method: as §1
Saccharomyces cerevisiae [22] = test: Antifungal activity against CUP5 gene knockout Saccharomyces cerevisiae mutant after 48 hrs by microtiter plate method; summary of the method: as §1
Saccharomyces cerevisiae [23] = test: Antifungal activity against 3,5-dichloro-6-(chloromethyl)-1-phenylpyrazin-2(1H)-one-resistant Saccharomyces cerevisiae mutant after 48 hrs by microtiter plate method
Saccharomyces cerevisiae [24] = test: Antifungal activity against VPH2 gene knockout Saccharomyces cerevisiae mutant after 48 hrs by microtiter plate method; summary of the method: as §1
Saccharomyces cerevisiae [25] = test: Ratio of MIC for wild type Saccharomyces cerevisiae BY4741 to MIC for VPH2 gene knockout Saccharomyces cerevisiae mutant
Saccharomyces cerevisiae [26] = test: Antifungal activity against VMA7 gene knockout Saccharomyces cerevisiae mutant after 48 hrs by microtiter plate method; summary of the method: as §1
Saccharomyces cerevisiae [27] = test: Ratio of MIC for wild type Saccharomyces cerevisiae BY4741 to MIC for HTL1 gene knockout Saccharomyces cerevisiae mutant
Saccharomyces cerevisiae [28] = test: Antifungal activity against HTL1 gene knockout Saccharomyces cerevisiae mutant after 48 hrs by microtiter plate method; summary of the method: as §1
Candida albicans [29] = test: Antifungal activity against Candida albicans assessed as fungus survival rate at 5 ug/mL in presence of ascorbic acid; summary of the method: as §2

O=c1c(Cl)nc(Cl)cn1Cc1ccccc1
MFC (Candida albicans [1]): 50 µg/mL (≈ 196 µM)

COc1ccccc1-c1c(Cl)nc(Cl)c(=O)n1-c1ccccc1
MFC (Candida albicans [1]): > 100 µg/mL | Activity (Candida albicans [2]): < 100

COc1nc(Cl)c(CCl)n(-c2ccccc2)c1=O
MFC (Candida albicans [1]): > 100 µg/mL | Activity (Candida albicans [2]): >500

O=c1c(Cl)nc(Cl)c(CBr)n1-c1ccccc1
MFC (Candida albicans [1]): 5 µg/mL (≈ 15 µM)

O=c1c(Cl)nc(Cl)cn1CC1CCCCC1
MFC (Candida albicans [1]): 100 µg/mL (≈ 383 µM)

Cc1c(Cl)nc(Cl)c(=O)n1-c1ccccc1
MFC (Candida albicans [1]): > 100 µg/mL

COc1ccc(-n2cc(Cl)nc(Cl)c2=O)cc1
MFC (Candida albicans [1]): 10 µg/mL (≈ 36.9 µM)

O=c1c(Cl)nc(Cl)cn1C1CCCCC1
MFC (Candida albicans [1]): > 100 µg/mL | Activity (Candida albicans [2]): >500

O=c1c(-c2ccccc2)nc(Cl)c(CCl)n1-c1ccccc1
MFC (Candida albicans [1]): > 100 µg/mL | Activity (Candida albicans [2]): >500

COc1ccc(-c2c(Cl)nc(Cl)c(=O)n2-c2ccccc2)cc1
MFC (Candida albicans [1]): > 100 µg/mL

Cc1c(Cl)nc(Cl)c(=O)n1Cc1ccccc1
MFC (Candida albicans [1]): > 100 µg/mL | Activity (Candida albicans [2]): >500

COc1ccc(Cn2cc(Cl)nc(Cl)c2=O)cc1
MFC (Candida albicans [1]): 50 µg/mL (≈ 175 µM)

O=c1c(Cl)nc(Cl)c(CCl)n1-c1ccccc1
Ratio (Saccharomyces cerevisiae [3]): 5 | Ratio (Saccharomyces cerevisiae [4]): 5 | MIC (Saccharomyces cerevisiae [5]): 0.5 µg/mL (≈ 1.73 µM) | Ratio (Saccharomyces cerevisiae [6]): 5 | MFC (Candida albicans [1]): 5 µg/mL (≈ 17.3 µM) | Ratio (Saccharomyces cerevisiae [7]): 5 | MIC (Saccharomyces cerevisiae [8]): 2.5 µg/mL (≈ 8.63 µM) | MIC (Saccharomyces cerevisiae [9]): 0.5 µg/mL (≈ 1.73 µM) | MIC (Saccharomyces cerevisiae [10]): 0.5 µg/mL (≈ 1.73 µM) | Activity (Candida albicans [11]): 0.009% | MIC (Saccharomyces cerevisiae [12]): 0.5 µg/mL (≈ 1.73 µM) | MIC (Saccharomyces cerevisiae [13]): 0.5 µg/mL (≈ 1.73 µM) | Ratio (Saccharomyces cerevisiae [14]): 5 | MIC (Saccharomyces cerevisiae [15]): 0.5 µg/mL (≈ 1.73 µM) | Ratio (Saccharomyces cerevisiae [16]): 5 | Ratio (Saccharomyces cerevisiae [17]): 5 | Ratio (Saccharomyces cerevisiae [18]): 5 | Ratio (Saccharomyces cerevisiae [19]): 5 | Ratio (Saccharomyces cerevisiae [20]): 5 | MIC (Saccharomyces cerevisiae [21]): 0.5 µg/mL (≈ 1.73 µM) | MIC (Saccharomyces cerevisiae [22]): 0.5 µg/mL (≈ 1.73 µM) | MIC (Saccharomyces cerevisiae [23]): 12.5 µg/mL (≈ 43.2 µM) | MIC (Saccharomyces cerevisiae [24]): 0.5 µg/mL (≈ 1.73 µM) | Ratio (Saccharomyces cerevisiae [25]): 5 | MIC (Saccharomyces cerevisiae [26]): 0.5 µg/mL (≈ 1.73 µM) | Ratio (Saccharomyces cerevisiae [27]): 5 | MIC (Saccharomyces cerevisiae [28]): 0.5 µg/mL (≈ 1.73 µM) | Activity (Candida albicans [29]): 64%

COCCn1c(-c2ccccc2)c(Cl)nc(Cl)c1=O
MFC (Candida albicans [1]): > 100 µg/mL | Activity (Candida albicans [2]): >500

COc1ccccc1Cn1c(Cc2ccccc2)c(Cl)nc(Cl)c1=O
MFC (Candida albicans [1]): > 100 µg/mL

Cc1ccccc1-c1c(Cl)nc(Cl)c(=O)n1-c1ccccc1
MFC (Candida albicans [1]): > 100 µg/mL | Activity (Candida albicans [2]): >500

O=c1c(Cl)nc(Cl)cn1CCc1ccccc1
MFC (Candida albicans [1]): 50 µg/mL (≈ 186 µM)

O=c1c(Cl)nc(Cl)cn1-c1ccccc1
MFC (Candida albicans [1]): 10 µg/mL (≈ 41.5 µM)

COc1ccc(Cn2c(-c3ccc(OC)cc3)c(Cl)nc(Cl)c2=O)cc1
MFC (Candida albicans [1]): > 100 µg/mL | Activity (Candida albicans [2]): >500

COc1cccc(-c2c(Cl)nc(Cl)c(=O)n2C)c1
MFC (Candida albicans [1]): > 100 µg/mL | Activity (Candida albicans [2]): >500

COC(=O)c1ccc(-c2c(Cl)nc(Cl)c(=O)n2-c2ccccc2)cc1
MFC (Candida albicans [1]): > 100 µg/mL

COc1ccc(Cn2c(C)c(Cl)nc(Cl)c2=O)cc1
MFC (Candida albicans [1]): > 100 µg/mL
